# From ChEMBL document CHEMBL3232844, “Synthesis and structure activity relationships of schweinfurthin indoles” (2014)
# Experiments:
# Assay type in all cases: functional
# CCRF-CEM = assay: Cytotoxicity against human CCRF-CEM cells
# K562 = assay: Cytotoxicity against human K562 cells
# Summary of the method: (§1)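 Tested in a 60-cell-line human tumor panel screen; the read-out is growth inhibition, reported as GI50 for each cell line.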
# MOLT-4 = assay: Cytotoxicity against human MOLT4 cells; summary of the method: as §1
# A549 = assay: Cytotoxicity against human A549 cells; summary of the method: as §1
# [1] = Cytotoxicity against human EKVX cells; summary of the method: as §1
# HOP-62 = assay: Cytotoxicity against human HOP62 cells; summary of the method: as §1
# NCI-H226 = assay: Cytotoxicity against human NCI-H226 cells; summary of the method: as §1
# NCI-H23 = assay: Cytotoxicity against human NCI-H23 cells; summary of the method: as §1
# COLO 205 = assay: Cytotoxicity against human COLO205 cells; summary of the method: as §1
# HCC 2998 = assay: Cytotoxicity against human HCC2998 cells; summary of the method: as §1
# [2] = Cytotoxicity against human HCT15 cells; summary of the method: as §1
# HT-29 = assay: Cytotoxicity against human HT-29 cells; summary of the method: as §1
# KM12 = assay: Cytotoxicity against human KM12 cells; summary of the method: as §1
# SF-295 = assay: Cytotoxicity against human SF295 cells; summary of the method: as §1
# SF-539 = assay: Cytotoxicity against human SF539 cells; summary of the method: as §1
# SNB-19 = assay: Cytotoxicity against human SNB19 cells; summary of the method: as §1
# SNB-75 = assay: Cytotoxicity against human SNB75 cells
# Summary of the method: (§2)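 Cell line run as part of the 60-cell-line screening panel; growth inhibition was reported as a GI50 for each line.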
# U-251 = assay: Cytotoxicity against human U251 cells; summary of the method: as §2
# LOX IMVI = assay: Cytotoxicity against human LOXIMVI cells; summary of the method: as §1
# M14 = assay: Cytotoxicity against human M14 cells; summary of the method: as §1
# NCI-H322M = assay: Cytotoxicity against human NCI-H322M cells; summary of the method: as §1
# NCI-H460 = assay: Cytotoxicity against human NCI-H460 cells; summary of the method: as §1
# SK-MEL-2 = assay: Cytotoxicity against human SK-MEL-2 cells; summary of the method: as §1
# SK-MEL-5 = assay: Cytotoxicity against human SK-MEL-5 cells; summary of the method: as §1
# [3] = Cytotoxicity against human UACC257 cells; summary of the method: as §2
# [4] = Cytotoxicity against human UACC62 cells; summary of the method: as §2
# [5] = Cytotoxicity against human OVCAR3 cells; summary of the method: as §1
# [6] = Cytotoxicity against human OVCAR4 cells; summary of the method: as §1
# [7] = Cytotoxicity against human OVCAR5 cells; summary of the method: as §1
# [8] = Cytotoxicity against human OVCAR8 cells; summary of the method: as §1
# [9] = Cytotoxicity against human NCI-ADR-RES cells; summary of the method: as §1
# SK-OV-3 = assay: Cytotoxicity against human SKOV3 cells; summary of the method: as §1
# A498 = assay: Cytotoxicity against human A498 cells; summary of the method: as §1
# ACHN = assay: Cytotoxicity against human ACHN cells; summary of the method: as §1
# CAKI-1 = assay: Cytotoxicity against human Caki1 cells; summary of the method: as §1
# RXF 393 = assay: Cytotoxicity against human RXF393 cells; summary of the method: as §1
# TK-10 = assay: Cytotoxicity against human TK10 cells; summary of the method: as §2
# [10] = Cytotoxicity against human UO31 cells; summary of the method: as §2
# DU-145 = assay: Cytotoxicity against human DU145 cells; summary of the method: as §1
# MCF7 = assay: Cytotoxicity against human MCF7 cells; summary of the method: as §1
# MDA-MB-231 = assay: Cytotoxicity against human MDA-MB-231 cells; summary of the method: as §1
# BT-549 = assay: Cytotoxicity against human BT549 cells; summary of the method: as §1
# T47D = assay: Cytotoxicity against human T47D cells; summary of the method: as §2
# MDA-MB-468 = assay: Cytotoxicity against human MDA-MB-468 cells; summary of the method: as §1
# [11] = read-out: pLC50 (the source's name) (converted)
compound,measurement,setting,value
COc1cc(/C=C/c2cc(OC)c3c(CC=C(C)C)c[nH]c3c2)cc2c1O[C@]1(C)CC[C@@H](O)C(C)(C)[C@H]1C2,GI50,CCRF-CEM,0.209 µM
same,CC50,CCRF-CEM; [11],> 100 µM
same,TGI,CCRF-CEM; read-out: pTGI (converted),0.851 µM
same,GI50,K562,0.309 µM
same,CC50,K562; [11],> 100 µM
same,TGI,K562; read-out: pTGI (converted),1.38 µM
same,GI50,MOLT-4,0.155 µM
same,CC50,MOLT-4; [11],> 100 µM
same,TGI,MOLT-4; read-out: pTGI (converted),0.661 µM
same,GI50,A549,0.525 µM
same,CC50,A549; [11],50.1 µM
same,TGI,A549; read-out: pTGI (converted),12.9 µM
same,GI50,[1],0.832 µM
same,CC50,[1]; [11],> 100 µM
same,TGI,[1]; read-out: pTGI (converted),6.61 µM
same,GI50,HOP-62,0.0871 µM
same,CC50,HOP-62; [11],2.34 µM
same,TGI,HOP-62; read-out: pTGI (converted),0.479 µM
same,GI50,NCI-H226,2.69 µM
same,CC50,NCI-H226; [11],32.4 µM
same,TGI,NCI-H226; read-out: pTGI (converted),9.77 µM
same,GI50,NCI-H23,0.646 µM
same,CC50,NCI-H23; [11],26.9 µM
same,TGI,NCI-H23; read-out: pTGI (converted),3.55 µM
same,GI50,COLO 205,0.219 µM
same,CC50,COLO 205; [11],1.55 µM
same,TGI,COLO 205; read-out: pTGI (converted),0.479 µM
same,GI50,HCC 2998,2.51 µM
same,CC50,HCC 2998; [11],53.7 µM
same,TGI,HCC 2998; read-out: pTGI (converted),15.8 µM
same,GI50,[2]; HCT-15,0.174 µM
same,CC50,"[2]; HCT-15, read-out: pLC50 (the source's name) (converted)",6.17 µM
same,TGI,"[2]; HCT-15, read-out: pTGI (converted)",1.35 µM
same,GI50,HT-29,0.107 µM
same,CC50,HT-29; [11],2.82 µM
same,TGI,HT-29; read-out: pTGI (converted),0.708 µM
same,GI50,KM12,0.355 µM
same,CC50,KM12; [11],7.94 µM
same,TGI,KM12; read-out: pTGI (converted),1.7 µM
same,GI50,SF-295; read-out: GI50,0.048 µM
same,GI50,SF-295; read-out: pGI50 (converted),0.0479 µM
same,CC50,SF-295; [11],0.871 µM
same,TGI,SF-295; read-out: pTGI (converted),0.219 µM
same,GI50,SF-539,0.0501 µM
same,CC50,SF-539; [11],2.51 µM
same,TGI,SF-539; read-out: pTGI (converted),0.309 µM
same,GI50,SNB-19,0.398 µM
same,CC50,SNB-19; [11],28.2 µM
same,TGI,SNB-19; read-out: pTGI (converted),4.17 µM
same,GI50,SNB-75,0.0891 µM
same,CC50,SNB-75; [11],75.9 µM
same,TGI,SNB-75; read-out: pTGI (converted),2.69 µM
same,GI50,U-251,0.0759 µM
same,CC50,U-251; [11],12.9 µM
same,TGI,U-251; read-out: pTGI (converted),2.29 µM
same,GI50,LOX IMVI,0.295 µM
same,CC50,LOX IMVI; [11],4.47 µM
same,TGI,LOX IMVI; read-out: pTGI (converted),1.29 µM
same,GI50,M14,0.525 µM
same,CC50,M14; [11],46.8 µM
same,TGI,M14; read-out: pTGI (converted),2.82 µM
same,GI50,NCI-H322M,6.31 µM
same,CC50,NCI-H322M; [11],> 100 µM
same,TGI,NCI-H322M; read-out: pTGI (converted),39.8 µM
same,GI50,NCI-H460,0.372 µM
same,CC50,NCI-H460; [11],17 µM
same,TGI,NCI-H460; read-out: pTGI (converted),2.19 µM
same,GI50,SK-MEL-2,0.331 µM
same,CC50,SK-MEL-2; [11],11 µM
same,TGI,SK-MEL-2; read-out: pTGI (converted),1.58 µM
same,GI50,SK-MEL-5,0.263 µM
same,CC50,SK-MEL-5; [11],1.48 µM
same,TGI,SK-MEL-5; read-out: pTGI (converted),0.676 µM
same,GI50,[3]; UACC-257,2.09 µM
same,CC50,"[3]; UACC-257, read-out: pLC50 (the source's name) (converted)",49 µM
same,TGI,"[3]; UACC-257, read-out: pTGI (converted)",12.9 µM
same,GI50,[4]; UACC-62,0.229 µM
same,CC50,"[4]; UACC-62, read-out: pLC50 (the source's name) (converted)",9.12 µM
same,TGI,"[4]; UACC-62, read-out: pTGI (converted)",0.661 µM
same,GI50,[5]; OVCAR-3,2.82 µM
same,CC50,"[5]; OVCAR-3, read-out: pLC50 (the source's name) (converted)",38 µM
same,TGI,"[5]; OVCAR-3, read-out: pTGI (converted)",12 µM
same,GI50,[6]; OVCAR-4,2.45 µM
same,CC50,"[6]; OVCAR-4, read-out: pLC50 (the source's name) (converted)",> 100 µM
same,TGI,"[6]; OVCAR-4, read-out: pTGI (converted)",33.1 µM
same,GI50,[7]; OVCAR-5,1.55 µM
same,CC50,"[7]; OVCAR-5, read-out: pLC50 (the source's name) (converted)",51.3 µM
same,TGI,"[7]; OVCAR-5, read-out: pTGI (converted)",7.24 µM
same,GI50,[8]; OVCAR-8,3.8 µM
same,CC50,"[8]; OVCAR-8, read-out: pLC50 (the source's name) (converted)",74.1 µM
same,TGI,"[8]; OVCAR-8, read-out: pTGI (converted)",23.4 µM
same,GI50,[9],2.88 µM
same,CC50,[9]; [11],> 100 µM
same,TGI,[9]; read-out: pTGI (converted),28.8 µM
same,GI50,SK-OV-3,0.776 µM
same,LC50,SK-OV-3,67.6 µM
same,TGI,SK-OV-3; read-out: pTGI (converted),7.24 µM
same,GI50,A498,0.138 µM
same,CC50,A498; [11],5.25 µM
same,TGI,A498; read-out: pTGI (converted),0.603 µM
same,GI50,ACHN,1.26 µM
same,LC50 (concentration killing 50% of cells),ACHN,49 µM
same,TGI,ACHN; read-out: pTGI (converted),15.1 µM
same,GI50,CAKI-1,0.347 µM
same,LC50,CAKI-1,53.7 µM
same,TGI,CAKI-1; read-out: pTGI (converted),2.19 µM
same,GI50,RXF 393,0.0263 µM
same,LC50,RXF 393,0.724 µM
same,TGI,RXF 393; read-out: pTGI (converted),0.105 µM
same,GI50,TK-10,2.75 µM
same,LC50,TK-10,66.1 µM
same,TGI,TK-10; read-out: pTGI (converted),17.4 µM
same,GI50,[10]; UO-31,0.437 µM
same,LC50,[10]; UO-31,56.2 µM
same,TGI,"[10]; UO-31, read-out: pTGI (converted)",6.92 µM
same,GI50,DU-145,2.04 µM
same,LC50 (50% lethal concentration),DU-145,46.8 µM
same,TGI,DU-145; read-out: pTGI (converted),15.1 µM
same,GI50,MCF7,0.398 µM
same,LC50,MCF7,19.1 µM
same,TGI,MCF7; read-out: pTGI (converted),3.72 µM
same,GI50,MDA-MB-231,0.269 µM
same,LC50,MDA-MB-231,30.9 µM
same,TGI,MDA-MB-231; read-out: pTGI (converted),2.4 µM
same,GI50,BT-549,0.355 µM
same,CC50,BT-549; [11],67.6 µM
same,TGI,BT-549; read-out: pTGI (converted),15.5 µM
same,GI50,T47D,1.74 µM
same,CC50,T47D; [11],> 100 µM
same,TGI,T47D; read-out: pTGI (converted),17 µM
same,GI50,MDA-MB-468,0.195 µM
same,LC50,MDA-MB-468,10.5 µM
same,TGI,MDA-MB-468; read-out: pTGI (converted),1.1 µM
